Reference: article PMC3113694 (Cancer research, 2010)
Where “and” joins values, the source holds several entries; their conditions need not be identical. Equal values may be shown once.

Tests used:
procaspase-3 D3A = target: T1, procaspase-3 D3A (Homo sapiens, UniProt P42574, D175A/D28A/D9A); assay: Procaspase-3 activation; type: biochemical; settings: 50 µM compound; for Incubation time to maximal activity: procaspase-3 7.5 µM, zinc 10 µM
T1 sequence (P42574 1-277 D9A/D28A/D175A): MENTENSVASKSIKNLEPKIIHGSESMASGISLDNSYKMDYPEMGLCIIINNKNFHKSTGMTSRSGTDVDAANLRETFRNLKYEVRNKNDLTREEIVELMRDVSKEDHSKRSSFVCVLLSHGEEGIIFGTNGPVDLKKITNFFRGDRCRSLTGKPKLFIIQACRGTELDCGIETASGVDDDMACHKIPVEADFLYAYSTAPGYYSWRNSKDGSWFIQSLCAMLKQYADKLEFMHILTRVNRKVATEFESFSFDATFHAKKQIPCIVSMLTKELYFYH
Outline: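 Zinc-free uncleavable procaspase-3 (D9A/D28A/D175A), recombinantly expressed, at 7.5 µM in Chelex-treated 50 mM Hepes, 300 mM NaCl. Incubated with 10 µM ZnSO4. Basal activity read with 200 µM Ac-DEVD-pNA at 405 nm. Vehicle or test compound then added to 50 µM final and activity re-read every 20 min. Activity was taken from the slope and normalised to a zinc-free sample (100%) and DMSO (0%), n=3.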

U-937 = assay: Cytotoxicity, sulforhodamine B assay; type: cell-based, Human; settings: read-out: 72 hour IC50, exposure time 72 h
EL-4 = assay: Cytotoxicity, sulforhodamine B assay; type: cell-based; settings: read-out: 72 hour IC50; EL-4 mouse lymphoma; exposure 72 h
17–71 = assay: Cytotoxicity, MTS cell viability assay; type: cell-based; settings: read-out: 72 hour IC50, 17–71 dog lymphoma, exposure 72 h
GL-1 = assay: Cytotoxicity, sulforhodamine B assay; type: cell-based; settings: read-out: 72 hour IC50; GL-1 dog lymphoma; exposure 72 h
OSW = assay: Cytotoxicity, sulforhodamine B assay; type: cell-based; settings: read-out: 72 hour IC50; OSW dog lymphoma; exposure 72 h
Jurkat = assay: Cytotoxicity, sulforhodamine B assay; type: cell-based; settings: read-out: 72 hour IC50; Jurkat human leukemia; exposure 72 h
SK-Mel-5 = assay: Cytotoxicity, sulforhodamine B assay; type: cell-based; settings: read-out: 72 hour IC50; SK-Mel-5 human melanoma; exposure 72 h
HeLa = assay: Cytotoxicity, sulforhodamine B assay; type: cell-based; settings: read-out: 72 hour IC50; HeLa human cervical; exposure 72 h
MDA-MB-231 = assay: Cytotoxicity, sulforhodamine B assay; type: cell-based; settings: read-out: 72 hour IC50; MDA-MB-231 human breast; exposure 72 h
healthy dog = assay: Toxicity of intravenous PAC-1 in a healthy dog; type: in vivo; settings: 25 mg/kg as a 5-minute intravenous infusion; transient, not life-limiting
[1] = Pharmacokinetics in mice after tail vein injection; type: in vivo, C57/BL6 mice
[2] = read-out: Kd of PAC-1:Zn^2+; cited from earlier work
C57/BL6 mice [3] = settings: mouse, in vivo
C57/BL6 mice [4] = assay: Toxicity determination in mice after tail vein injection
[5] = Pharmacokinetics in healthy research dogs, single IV dose; type: in vivo; settings: 25 mg/kg IV; individual dogs Hound A-D

SMILES: C=CCc1cccc(/C=N/NC(=O)CN2CCN(Cc3ccccc3)CC2)c1O [PAC-1]
- Incubation time to maximal activity (procaspase-3 D3A): 5 min
- IC50 (U-937): 9.3 ± 0.5 µM
- IC50 (EL-4): 3.8 ± 0.9 µM
- IC50 (17–71): 2.5 ± 0.9 µM
- IC50 (GL-1): 4.9 ± 0.3 µM
- IC50 (OSW): 8.6 ± 1.3 µM
- IC50 (Jurkat): 5.7 ± 2.8 µM
- IC50 (SK-Mel-5): 11.5 ± 3.6 µM
- IC50 (HeLa): 15.5 ± 3.8 µM
- IC50 (MDA-MB-231): 9.9 ± 1 µM
- Neurotoxicity in one healthy dog (healthy dog): grand mal seizure activity
- Peak plasma concentration ([1]; 20 mg/kg tail vein injection): ~ 50 µM
- Kd [2]: 0.052 ± 0.002 µM
- Onset of neurotoxicity after drug administration (C57/BL6 mice [3]): ≤ 5 min
- Resolution of neurotoxicity (C57/BL6 mice [4]; in HPβCD via tail vein injection): ≤ 2 h
- Dose at which significant neurological symptoms first appear (C57/BL6 mice [4]; tail vein injection): 20 mg/kg
- Dose where acute neurological symptoms are present (C57/BL6 mice [4]; tail vein injection): 50 mg/kg

SMILES: C=CCc1cccc(C=NNC(=O)CN2CCN(Cc3ccc(S(N)(=O)=O)cc3)CC2)c1O [S-PAC-1]
- Incubation time to maximal activity (procaspase-3 D3A): 5 min
- Enhancement of enzymatic activity of the proenzyme (procaspase-3 D3A; procaspase-3 D3A 7.5 µM, ZnSO4 10 µM): enhances the enzymatic activity of the proenzyme by relief of zinc-mediated inhibition, although to a lesser degree than PAC-1
- Peak plasma levels ([1]; 350 mg/kg tail vein injection, without signs of neurotoxicity): ~ 3500 µM
- AUMC0-inf [5]: 93.63 h*h*ug/ml and 104.77 h*h*ug/ml and 90.48 h*h*ug/ml and 101.78 h*h*ug/ml
- Cls [5]: 5.67 mL/min/kg and 5.58 mL/min/kg and 5.07 mL/min/kg and 5.28 mL/min/kg
- MRT [5]: 1.27 h and 1.40 h and 1.10 h and 1.29 h
- Tmax [5]: 0.17 h
- Vss [5]: 0.4325 L/kg and 0.4708 L/kg and 0.3348 L/kg and 0.41 L/kg
